Measurements reported in ChEMBL document CHEMBL1121797, “Studies on chiral interactions of 1-(2,5-dimethoxy-4-methylphenyl)-2-aminopropane and the corresponding N-hydroxy metabolites with cytochrome P-450” (J Med Chem, 1981).

What was measured:
[1] = Initial rates of formation of metabolic intermediate Cytochrome P-450 at compound concentration of 30 uM; type: ADME
In short: (§1)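 Rabbit liver microsomes at 2 mg protein/mL with 0.1 mM EDTA, 37 °C, substrate 30 μM. Complex formation started with 0.4 mM NADPH and followed by dual-wavelength absorbance, 457 vs 500 nm. Initial rate is the initial slope, ΔA×10^4 per nmol P-450 per min. Extent is the plateau absorbance. Lag is the time from NADPH addition to first 457-nm chromophore. Triplicate or single runs.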

[2] = Extent rates of formation of metabolic intermediate Cytochrome P-450 at compound concentration of 30 uM; type: ADME; in short: as §1
[3] = target: T1, Cytochrome P450 2C19 (Homo sapiens, UniProt P33261); experiment: Percent inhibition of formation of metabolic intermediate complex between Cytochrome P450 and compound 1a (30 uM) on extent, on pre-incubation with compound concentration of 5 uM; type: ADME, Oryctolagus cuniculus; conditions: rabbit, probe compound 1a (30 uM)
In short: (§2)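 Hepatic microsomes came from male Dutch rabbits, fasted 24 h. They were diluted to 2 mg protein/mL in 50 mM Tris-Cl with 150 mM KCl, 10 mM MgSO4 and 0.1 mM EDTA, with NADPH added, at 37 °C. Microsomes were preincubated with racemic hydroxylamine 2, then 30 µM 1a or 30 µM racemic 2 was added. Complex formation was followed as ΔA457–500 nm, and inhibition of rate and extent (plateau) was calculated.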

[4] = target: T1, Cytochrome P450 2C19; experiment: Percent inhibition of formation of metabolic intermediate complex between Cytochrome P450 and compound 1ab (30 uM) initially, following incubation at compound concentration of 20 uM; type: ADME, Oryctolagus cuniculus; conditions: rabbit, probe compound 1ab (30 uM)
In short: (§3)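 Rabbit liver microsomes (2 mg protein/mL; Tris-Cl/KCl/MgSO4 buffer, 0.1 mM EDTA) plus NADPH, at 37 °C, were preincubated with racemic or enantiomeric amine 1. The 457-nm complex was monitored until it plateaued (6–8 min), then racemic hydroxylamine 2 was added. Initial rate and plateau extent of complex formation came from dual-wavelength ΔA457–500 nm versus time tracings.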

[5] = target: T1, Cytochrome P450 2C19; experiment: Percent inhibition of formation of metabolic intermediate complex between Cytochrome P450 and compound 1ab (30 uM) on extent, following incubation at compound concentration of 20 uM; type: ADME, Oryctolagus cuniculus; conditions: rabbit, probe compound 1ab (30 uM); in short: as §3
[6] = target: T1, Cytochrome P450 2C19; experiment: Percent inhibition of formation of metabolic intermediate complex between Cytochrome P450 and compound 1b (30 uM) on extent, following incubation at compound concentration of 20 uM; type: ADME, Oryctolagus cuniculus; conditions: rabbit, probe compound 1b (30 uM); in short: as §3
[7] = target: T1, Cytochrome P450 2C19; experiment: Percent inhibition of formation of metabolic intermediate complex between Cytochrome P450 and compound 1a (30 uM) on extent, following incubation at compound concentration of 30 uM; type: ADME, Oryctolagus cuniculus; conditions: rabbit
[8] = target: T1, Cytochrome P450 2C19; experiment: Percent inhibition of formation of metabolic intermediate complex between Cytochrome P450 and compound 1a (30 uM) on extent, following incubation at compound concentration of 5 uM; type: ADME, Oryctolagus cuniculus; conditions: rabbit, probe compound 1a (30 uM); in short: as §2
[9] = target: T1, Cytochrome P450 2C19; experiment: Percent inhibition of formation of metabolic intermediate complex between Cytochrome P450 and compound 1a (30 uM) on extent, on pre-incubation with compound concentration of 0 uM; type: ADME, Oryctolagus cuniculus; conditions: rabbit, probe compound 1a (30 uM); in short: as §2
[10] = target: T1, Cytochrome P450 2C19; experiment: Percent inhibition of formation of metabolic intermediate complex between Cytochrome P450 and compound 1a (30 uM) on extent, on pre-incubation with compound concentration of 15 uM; type: ADME, Oryctolagus cuniculus; conditions: rabbit, probe compound 1a (30 uM); in short: as §2
[11] = target: T1, Cytochrome P450 2C19; experiment: Percent inhibition of formation of metabolic intermediate complex between Cytochrome P450 and compound 1a (30 uM) on extent, on pre-incubation with compound concentration of 30 uM; type: ADME, Oryctolagus cuniculus; conditions: rabbit, probe compound 1a (30 uM); in short: as §2
[12] = target: T1, Cytochrome P450 2C19; experiment: Percent inhibition of formation of metabolic intermediate complex between Cytochrome P450 and compound 1a (30 uM) initially, following incubation at compound concentration of 15 uM; type: ADME, Oryctolagus cuniculus; conditions: rabbit, probe compound 1a (30 uM)
In short: (§4)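 Inverse cross-inhibition in NADPH-supplemented rabbit liver microsomes at 37 °C. Preincubation with racemic hydroxylamine at 0–30 μM, monitoring 457-nm complex formation. The amine was then added at 30 μM, or racemic hydroxylamine at 30 μM. Initial rate and plateau extent were taken from ΔA457–500 nm tracings. Percent inhibition is relative to incubation in fresh microsomes.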

[13] = target: T1, Cytochrome P450 2C19; experiment: Percent inhibition of formation of metabolic intermediate complex between Cytochrome P450 and compound 1a (30 uM) initially, following incubation at compound concentration of 20 uM; type: ADME, Oryctolagus cuniculus; conditions: rabbit, probe compound 1a (30 uM)
[14] = target: T1, Cytochrome P450 2C19; experiment: (§5) Percent inhibition of formation of metabolic intermediate complex between Cytochrome P450 and compound 1a (30 uM) initially, following incubation at compound concentration of 30 uM; type: ADME, Oryctolagus cuniculus; conditions: rabbit, probe compound 1a (30 uM); in short: as §4
[15] = target: T1, Cytochrome P450 2C19; experiment: as §5; type: ADME, Oryctolagus cuniculus; conditions: rabbit, probe compound 1a (30 uM); in short: as §4; remark: listed apart in the source
[16] = target: T1, Cytochrome P450 2C19; experiment: Percent inhibition of formation of metabolic intermediate complex between Cytochrome P450 and compound 1a (30 uM) initially, following incubation at compound concentration of 5 uM; type: ADME, Oryctolagus cuniculus; conditions: rabbit, probe compound 1a (30 uM); in short: as §4
[17] = target: T1, Cytochrome P450 2C19; experiment: Percent inhibition of formation of metabolic intermediate complex between Cytochrome P450 and compound 1a (30 uM) initially, on pre-incubation with compound concentration of 0 uM; type: ADME, Oryctolagus cuniculus; conditions: rabbit, probe compound 1a (30 uM); in short: as §4
[18] = target: T1, Cytochrome P450 2C19; experiment: Percent inhibition of formation of metabolic intermediate complex between Cytochrome P450 and compound 1a (30 uM) initially, on pre-incubation with compound concentration of 15 uM; type: ADME, Oryctolagus cuniculus; conditions: rabbit, probe compound 1a (30 uM); in short: as §4
[19] = target: T1, Cytochrome P450 2C19; experiment: Percent inhibition of formation of metabolic intermediate complex between Cytochrome P450 and compound 1a (30 uM) initially, on pre-incubation with compound concentration of 30 uM; type: ADME, Oryctolagus cuniculus; conditions: rabbit, probe compound 1a (30 uM); in short: as §4
[20] = target: T1, Cytochrome P450 2C19; experiment: Percent inhibition of formation of metabolic intermediate complex between Cytochrome P450 and compound 1a (30 uM) on extent, following incubation at compound concentration of 0 uM; type: ADME, Oryctolagus cuniculus; conditions: rabbit, probe compound 1a (30 uM); in short: as §2
[21] = target: T1, Cytochrome P450 2C19; experiment: Percent inhibition of formation of metabolic intermediate complex between Cytochrome P450 and compound 1a (30 uM) on extent, following incubation at compound concentration of 15 uM; type: ADME, Oryctolagus cuniculus; conditions: rabbit, probe compound 1a (30 uM); in short: as §2
[22] = target: T1, Cytochrome P450 2C19; experiment: Percent inhibition of formation of metabolic intermediate complex between Cytochrome P450 and compound 1a (30 uM) on extent, following incubation at compound concentration of 20 uM; type: ADME, Oryctolagus cuniculus; conditions: rabbit, probe compound 1a (30 uM)

T1 sequence (P33261 whole entry): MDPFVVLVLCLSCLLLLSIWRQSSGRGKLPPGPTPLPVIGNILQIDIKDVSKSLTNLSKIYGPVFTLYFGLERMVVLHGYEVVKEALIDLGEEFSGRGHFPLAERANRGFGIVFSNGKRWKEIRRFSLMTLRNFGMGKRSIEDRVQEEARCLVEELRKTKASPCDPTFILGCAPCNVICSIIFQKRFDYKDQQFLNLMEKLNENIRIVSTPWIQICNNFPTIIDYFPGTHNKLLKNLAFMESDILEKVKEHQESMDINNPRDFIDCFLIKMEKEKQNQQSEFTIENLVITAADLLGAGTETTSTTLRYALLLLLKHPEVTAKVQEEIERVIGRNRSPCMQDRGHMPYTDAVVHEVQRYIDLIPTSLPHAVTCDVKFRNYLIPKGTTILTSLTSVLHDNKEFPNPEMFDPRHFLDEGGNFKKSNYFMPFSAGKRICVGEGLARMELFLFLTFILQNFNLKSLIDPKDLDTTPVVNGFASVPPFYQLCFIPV

SMILES: COc1cc(C[C@@H](C)NO)c(OC)cc1C.COc1cc(C[C@H](C)NO)c(OC)cc1C
- Rate [1]: 154
- Rate [2]: 131
- inhibition at 5 µM [3]: 43%
- inhibition at 20 µM [4]: 30%
- inhibition at 20 µM [5]: 12%
- inhibition at 20 µM [6]: 13%
- Inhibition ([7]; 30 µM): 66%
- inhibition at 30 µM ([7]; probe compound 1a (30 uM)): 73%
- inhibition at 5 µM [8]: 39%
- inhibition at 0 uM [9]: 0%
- inhibition at 15 µM [10]: 100%
- inhibition at 30 µM [11]: 100%
- inhibition at 15 µM [12]: 51%
- inhibition at 20 µM [13]: 29%
- inhibition at 30 µM [14]: 72%
- inhibition at 30 µM [15]: 74%
- inhibition at 5 µM [16]: 39%
- inhibition at 0 uM [17]: 0%
- inhibition at 15 µM [18]: 100%
- inhibition at 30 µM [19]: 100%
- inhibition at 0 uM [20]: 30%
- inhibition at 15 µM [21]: 46%
- inhibition at 20 µM [22]: 27%
